Experimental data gathered from unrelated publications.
Protocols differ between the studies behind these lines.
Target: Mitogen-activated protein kinase 9 (MAPK9, Homo sapiens, UniProt P45984)

| SMILES | assay | conditions | endpoint | value |
| --- | --- | --- | --- | --- |
| Cn1c2c(c3ccc(Cl)c(Cl)c31)C(C#N)C1(CCCC1)NC2=O (centres unmarked) | thermal stability, DSF | 10 µM | ΔTm | -0.1 °C |
| N#CCCc1ccc2c(c1)-c1[nH]c3ccc([N+](=O)[O-])cc3c1CC(=O)N2 | cell-free assay | 0.5 µM | remaining signal | 97.1% |
| COc1cc2ncnc(Nc3ccc(Oc4ccccc4)c(C)c3C)c2cc1OC | enzyme activity, inhibitor | 1 µM | inhibition | 7% |
| CC(=O)Nc1c(C(C)=O)c(=O)n(C)c2nc(-c3ccc(Cl)cc3Cl)c(-c3ccc(Cl)cc3)cc12 | cell-free assay, competition with immobilised ligand | 1 µM | remaining binding | 100% |
| COc1cc(Nc2cnc(C#N)c(O[C@H](C)CN(C)C)n2)ncc1-c1cnn(C)c1 | enzyme activity, inhibitor, radiometric | 10 µM | remaining activity | 79% |
| Cn1c2c(c3ccc(Cl)c(Cl)c31)C(C#N)C1(CCNCC1)NC2=O (racemic) | thermal stability, DSF | 10 µM | ΔTm | 0.2 °C |
| O=C(Nc1cnn(-c2csc(C(=O)NC3COC3)c2)c1)Nc1c(F)cccc1Cl | enzyme activity, inhibitor | 5 µM | remaining activity | 22.7% |
| FC(F)(F)c1ccc2c(c1)nc(-c1cccnc1)n2C1CC1 | cell-free assay, competition with immobilised ligand | 1 µM | remaining binding | 100% |
| Nc1nc(Nc2ccccc2)sc1C(=O)c1c(F)cccc1F | enzyme activity, inhibitor | 10 µM | remaining activity | 81% |
| Cn1c(=O)n(-c2ccc(C(C)(C)C#N)cc2)c2c3cc(-c4cnc5ccccc5c4)ccc3ncc21 | enzyme activity, inhibitor | 10 µM | remaining activity | 89% |
| O=C(NCc1ncc(C(F)(F)F)cc1Cl)c1ccc2c(c1)C1(CCS(=O)(=O)CC1)[C@@H](C1CC1)N2S(=O)(=O)c1ccc(F)cc1 | cell-free assay, competition with immobilised ligand | 1 µM | remaining binding | 82% |
| Nc1ncnc2occ(-c3ccc(NC(=O)Nc4cc(C(F)(F)F)ccc4F)cc3)c12 | cell-free assay, inhibitor | 20 µM | remaining signal | 0% |
| CC1=C(C#N)[C@@H](c2ccc3[nH]nc(C)c3c2)C(C#N)=C(c2ccc(Cl)cc2)N1 | cell-free assay, competition with immobilised ligand | 1 µM | remaining binding | 89.5% |
| Cc1ccc(C(=O)Nc2ccc(CN3CCN(C)CC3)c(C(F)(F)F)c2)cc1C#Cc1cnc2cccnn12 | enzyme activity, inhibitor | 23.5 nM | remaining activity | 62% |
| Cc1nccc(COC(=O)N2C[C@@H]3[C@@H](CNC(=O)c4ccc5[nH]nnc5c4)[C@@H]3C2)n1 | cell-free assay, competition with immobilised ligand | 1 µM | remaining binding | 95% |
| Cn1c2c(Cl)c(Cl)ccc2c2cn[nH]c(=O)c21 | thermal stability, DSF | 10 µM | ΔTm | 0 °C |

| SMILES | assay | conditions | endpoint | value |
| --- | --- | --- | --- | --- |
| CC(C)(O)[C@H]1CC[C@H](Nc2ccc3ncc(-c4cccc(C(F)(F)F)c4)n3n2)CC1 | enzyme activity, inhibitor | 1 µM | remaining activity | 109% |
| Oc1cccc(-c2nc(N3CCOCC3)c3oc4ncccc4c3n2)c1 | enzyme activity, inhibitor | 10 µM | remaining activity | 100% |
| Clc1ccc(Nc2nnc(Cc3ccncc3)c3ccccc23)cc1 | cell-free assay | 0.5 µM | remaining signal | 97.5% |
| CNC(=O)c1cc(Oc2ccc(NC(=O)Nc3ccc(Cl)c(C(F)(F)F)c3)cc2)ccn1 | enzyme activity, inhibitor | 0.3 µM | inhibition | 7% |
| O=C(Nc1cnn(-c2csc(C(=O)NC3COC3)c2)c1)Nc1ccccc1Cl | enzyme activity, inhibitor | 5 µM | remaining activity | 34.1% |
| O=C1Nc2ccc(Cl)cc2C1=Cc1cc(Cl)c(O)c(Cl)c1 | cell-free assay | 0.5 µM | remaining signal | 100% |
| Cc1cnc(NC2CCOCC2)nc1-n1cnc(C(=O)NC(CN)c2cc(F)cc(Cl)c2)c1 (centres unmarked) | enzyme activity, inhibitor, radiometric | 1 µM | remaining activity | 72% |
| O=C1NC(=O)c2cc(Nc3ccc(F)cc3)c(Nc3ccc(F)cc3)cc21 | cell-free assay | 0.5 µM | remaining signal | 61.4% |
| CC(C)(O)c1cncc(-c2nc3ccc(F)cc3n2C2CC2)c1 | cell-free assay, competition with immobilised ligand | 1 µM | remaining binding | 100% |
| CCN1CCC2(CC1)NC(=O)c1c(c3ccc(Cl)c(Cl)c3n1C)C2C#N (racemic) | thermal stability, DSF | 10 µM | ΔTm | -0.1 °C |
| CC(C)(C)c1nc2c(s1)c1nc(N)ncc1c1ccc(NS(=O)(=O)c3c(F)cccc3F)c(F)c12 | enzyme activity, inhibitor, radiometric | 1 µM | remaining activity | 95% |
| COc1cc(/C=C/C(=O)CC(=O)/C=C/c2ccc(O)c(OC)c2)ccc1O | enzyme activity, inhibitor | 1 µM | activity vs control | 104% |
| C[C@@H](c1cccc(C#N)c1)n1cc(Cl)cc(C(N)=O)c1=N | cell-free assay, competition with immobilised ligand | 1 µM | remaining binding | 82% |
| N#CC1c2c([nH]c3c(Cl)c(Cl)ccc23)C(=O)NC12CCCCC2 (racemic) | thermal stability, DSF | 10 µM | ΔTm | 0.7 °C |
| CNC(=O)c1ccc(Nc2ncc(C(F)(F)F)c(NCc3nccnc3N(C)S(C)(=O)=O)n2)cc1 | cell-free assay, competition with immobilised ligand | 0.1 µM | remaining binding | 95% |
| CCC1(CC)NC(=O)c2c(c3ccc(Cl)c(Cl)c3n2C)C1C#N (centres unmarked) | thermal stability, DSF | 10 µM | ΔTm | 0.1 °C |
